GSH fluor: GSH bead compound fluorescence profile | GSH beads flow cytometry, compound fluorescence 488/530 nm; active compounds read high | hit rate 0.25% among 190,000 | fluorescence (KMESF) at 10 µM | AID 1776; in the data active = fluorescence above about 89;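 also: glutathione beads carrying GST-tagged Bcl family fusion proteins plus one bare bead set; values are compound well signal with DMSO vehicle wells as background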
ABCB1 block: blocks JC-1 efflux by human ABCB1 transporter. P08183. CCRF-Adr cells, flow cytometry. inhibition, % at 6.6 µM. hit rate 0.067% among 190,000. AID 1326; in the data active = inhibition above about 40%;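 also: 0% = vehicle and 100% = reference inhibitor; higher value means more JC-1 retained so stronger ABCB1 efflux block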
Target sequence (P08183 whole entry, looked up): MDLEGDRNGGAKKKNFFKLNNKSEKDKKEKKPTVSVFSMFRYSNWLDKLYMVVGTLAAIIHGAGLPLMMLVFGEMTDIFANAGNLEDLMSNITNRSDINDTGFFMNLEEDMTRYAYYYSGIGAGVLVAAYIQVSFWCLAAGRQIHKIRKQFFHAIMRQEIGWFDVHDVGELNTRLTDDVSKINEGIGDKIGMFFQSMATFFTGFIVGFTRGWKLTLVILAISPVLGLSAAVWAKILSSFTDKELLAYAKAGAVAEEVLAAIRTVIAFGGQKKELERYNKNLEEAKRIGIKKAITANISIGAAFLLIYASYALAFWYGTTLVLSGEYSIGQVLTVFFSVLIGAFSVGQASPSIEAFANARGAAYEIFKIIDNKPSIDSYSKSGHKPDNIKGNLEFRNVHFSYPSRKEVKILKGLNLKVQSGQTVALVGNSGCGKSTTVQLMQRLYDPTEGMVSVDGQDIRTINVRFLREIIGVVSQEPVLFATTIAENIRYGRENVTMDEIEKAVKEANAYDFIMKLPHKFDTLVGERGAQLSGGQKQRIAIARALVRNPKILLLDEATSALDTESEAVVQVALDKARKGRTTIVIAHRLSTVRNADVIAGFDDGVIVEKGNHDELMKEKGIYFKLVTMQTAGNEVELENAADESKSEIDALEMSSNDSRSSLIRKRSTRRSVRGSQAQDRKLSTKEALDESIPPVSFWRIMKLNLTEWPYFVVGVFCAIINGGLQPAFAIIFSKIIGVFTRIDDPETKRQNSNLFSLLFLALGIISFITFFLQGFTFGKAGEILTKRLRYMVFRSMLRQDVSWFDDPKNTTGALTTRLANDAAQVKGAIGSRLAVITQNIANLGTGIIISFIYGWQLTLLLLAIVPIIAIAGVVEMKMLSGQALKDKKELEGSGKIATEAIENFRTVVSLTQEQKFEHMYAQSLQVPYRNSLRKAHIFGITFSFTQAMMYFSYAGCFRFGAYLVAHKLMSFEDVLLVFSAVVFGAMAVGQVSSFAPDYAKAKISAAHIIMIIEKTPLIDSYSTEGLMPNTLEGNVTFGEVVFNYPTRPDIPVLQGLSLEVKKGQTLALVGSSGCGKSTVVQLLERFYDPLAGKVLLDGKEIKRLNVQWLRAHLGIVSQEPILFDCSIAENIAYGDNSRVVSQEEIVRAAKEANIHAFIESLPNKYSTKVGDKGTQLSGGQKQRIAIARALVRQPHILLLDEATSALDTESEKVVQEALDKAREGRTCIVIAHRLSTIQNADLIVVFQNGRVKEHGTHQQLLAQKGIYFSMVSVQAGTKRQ
ABCG2 inh: blocks JC-1 efflux by human ABCG2 transporter | inhibition, % at 6.6 µM | hit rate 0.1% among 190,000 | IgMXP3 cells, flow cytometry;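 active = inhibition above 80%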;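 also: 0% = DMSO and 100% = nicardipine control wells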
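Test system: IgMXP3 (ABCG2) plus far-red-tagged CCRF-Adr (ABCB1) cells. Reagent: JC-1 dye as substrate. Timing: 10 min exposure at 25 °C with rotation, no wash. Measured by: flow cytometric JC-1 green MFI at 530 nm. Read-out: percent efflux inhibition, scaled nicardipine 100% to DMSO 0%. Control set: nicardipine and DMSO wells.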
Avidin bead fluor: avidin bead compound fluorescence profile; Avidin beads, compound fluorescence 488/530 nm, flow cytometry; active compounds read high; fluorescence (KMESF) at 10 µM; hit rate 0.38% among 220,000; AID 1775; in the data active = fluorescence above about 47
Redox H2O2 prof: compounds producing H2O2 with reducing agent – biochemical, NIH compound library profiling, artefact control for MLSCN library redox annotation, primary screen; hit rate 0.03% among 200,000; DTT-dependent redox cycling H2O2, phenol red/HRP absorbance; 100% = 100 µM peroxide control, 0% = buffer; AID 878; activation, % at 10 µM;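 active = activation of at least 50% relative to the plate's high and low controls in the primary single-dose screen; inactive = activation below 50%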;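 also: compound incubated with DTT at 0.8 mM final as the reducing agent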
Redox H2O2 DR: confirmation of DTT-dependent redox cycling H2O2 generators | AID 1234 | shares compounds with Redox H2O2 prof | hit rate 40% among 60 | EC50, µM | phenol red-HRP absorbance;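 active = EC50 under a set limit for hydrogen peroxide production with the reducing agent DTT present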
* marks the source's active call; other numbers are inactive results; · = not tested or not shown. This is a sample that favours compounds with a hit; in the whole collection about 0.72% have one here.

SMILES	GSH fluor	ABCB1 block	ABCG2 inh	Avidin bead fluor	Redox H2O2 prof	Redox H2O2 DR
O=C(COC(=O)c1ccc([N+](=O)[O-])s1)NCc1ccccc1	12	0.6	13.2	14	113.0*	39.2*
CC1(C)CCCC2=C1CC1C(=O)N(N)C(=O)C1C2 (stereo not given)	·	·	·	3	·	·
Cc1ccc(C(=O)c2coc3c2C(=O)C(=O)c2ccccc2-3)cc1	43	0.0	12.9	9	-0.2	·
CCOCCCNCc1ccc(OCc2ccccc2C)c(OC)c1	20	1.2	-3.1	10	0.2	·
CCOC(=O)C1=C(N)OC2=C(C(=O)CCC2)C1c1ccccc1OC (stereo not given)	16	-2.0	-5.8	11	-0.8	·
O=C(CCCCO)CCCCCCCC[C@H]1N[C@H](CO)[C@H](O)[C@@H]1O[C@@H]1O[C@H](CO)[C@@H](O)[C@H](O)[C@H]1O	19	0.7	-1.6	11	0.4	·
Cc1cc(Oc2ccc(=O)n(C)n2)nc(SCCOc2ccccc2)n1	·	·	·	14	·	·
CCOc1ccc2c(=O)c(Oc3ccccc3)c(C)oc2c1	56	1.2	4.9	26	57.0*	>50
CC(=O)Nc1cc(OC(C)=O)c2nonc2c1OC(C)=O	·	·	·	·	113.1*	7.85*
CC(=O)N(/N=C1\Sc2ccccc2C1=O)c1cccc(C)c1	24	1.8	6.7	18	296.2*	26*
N#Cc1cnn(-c2cccc(Cl)c2)c1-n1cccc1	·	·	·	7	·	·
C=CCn1c(NS(=O)(=O)c2ccccc2)c(S(=O)(=O)c2ccc(C)cc2)c2nc3ccccc3nc21	19	-0.6	-3.1	7	99.2*	>50
CCOC(=O)CC1OC(=O)c2cc3c(cc21)C(=O)OC3CC(=O)OCC (stereo not given)	·	·	·	7	·	·
CNC1=C(N(C(C)=O)c2ccc(Br)cc2)C(=O)c2ccccc2C1=O	17	0.1	6.2	2	107.6*	>50
Cc1cc(C)c(S(=O)(=O)/N=C2/C=C(Sc3ncn[nH]3)C(=O)c3ccccc32)cc1C	22	-0.3	-4.5	5	142.9*	23.3*
COc1ccc(CN2C(=O)c3cccnc3C2O)cc1 (stereo not given)	26	0.5	1.4	29	67.8*	>50
CC(C)(C)c1ccc(C(=O)NNc2cc(N3CCOCC3)nc(N3CCOCC3)n2)cc1	13	5.7	13.4	9	-0.6	·
O=S(=O)(Nc1cc2nc3ccccc3nc2n1Cc1ccccc1)c1ccc(Cl)cc1	18	-0.1	-3.4	5	85.0*	>50
CCC(C)n1c(NC(=O)c2ccccc2)c(C#N)c2nc3ccccc3nc21 (stereo not given)	·	·	·	·	62.7*	>50
CCn1cc(C(C)NC(=O)Nc2ccccc2C(=O)OC)c(C)n1 (stereo not given)	20	0.9	2.5	7	-0.2	·
Cc1ccc(C(=O)c2c(C)oc3c2C(=O)C(=O)c2ccccc2-3)cc1	7	1.0	2.1	23	457.8*	>50
CCOC(=O)c1c2c(n(C)c1C)C(=O)C(=O)c1ccc(Br)cc1-2	·	·	·	·	322.3*	0.04*
O=S(=O)(Nc1c(S(=O)(=O)c2ccccc2)c2nc3ccccc3nc2n1C1CCCCC1)c1ccccc1	13	-0.6	-6.5	10	95.5*	12.3*
Cc1nc(/C(N)=N/OC(=O)Cc2ccccc2)no1	17	0.0	0.3	14	-0.8	·
S=C1SCN(Cc2cccnc2)CN1Cc1cccnc1	·	·	·	4	·	·
CCOc1ccc(NC(=O)COC(=O)C23CC4CC(CC(C4)C2)C3)c([N+](=O)[O-])c1	9	4.6	35.6	2	-0.5	·
C=CCOC(=O)c1ccc(-n2cnc(C)n2)nc1	24	-0.6	-0.3	8	-1.6	·
Cc1oc2c(c1C(=O)c1ccc(Cl)cc1)C(=O)C(=O)c1ccccc1-2	29	2.4	18.5	13	344.2*	6.44*
C/C(N)=C(/C#N)C(=O)CSc1nnc(NC(C)C)s1	19	1.8	7.2	9	-0.4	·
CC(C)CN(C(=O)COC(=O)c1ccc([N+](=O)[O-])o1)C1CCS(=O)(=O)C1 (stereo not given)	13	0.3	0.5	9	121.7*	>50
